The species named for one experiment is Homo sapiens. The experiment can be described thus: Selectivity for human CB2 receptor over human CB1 receptor.
Experiment [1] concerns the target T1, Cannabinoid receptor 2 (Homo sapiens, UniProt P34972). Kind of experiment: Agonist activity at human CB2 receptor expressed in SF9 cells assessed as inhibition of CP-55940-stimulated GTP binding relative to control. The gist of the method: (§1)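 Sf9 insect-cell membranes co-expressing hCB1 or hCB2 with Gαi3 (Bmax 1.7 pmol/ml). Compound added in 50 mM Hepes/0.1% BSA to buffer with 10 mM MgCl2, 150 mM NaCl, GDP, 10 nM GTP-Europium and 0.0005% saponin. Final DMSO was 1%. Incubated 45 min at room temperature, then filtered, washed and read by fluorescence at 615 nm. 3 µM CP55940 set 100% efficacy. Logistic fit, n = 2–20.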

Experiment [2] concerns the target T1, Cannabinoid receptor 2. The experiment can be described thus: Agonist activity at human CB2 receptor expressed in CHO cells assessed as suppression of forskolin-stimulated cAMP accumulation relative to control. The format is functional, cell-based. The gist of the method: (§2)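 CHO cells expressing human CB1 or CB2. Read-out was suppression of forskolin-induced cAMP production in whole cells. Emax was taken as the maximum of the dose–response curve. Values are means of n = 2–20 independent measurements, derived by logistic fit.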
For orientation: Cyclic AMP is a second messenger, typically raised through Gs and lowered through Gi signalling.

The target in experiment [3] is T1, Cannabinoid receptor 2. Kind of experiment: Agonist activity at human CB2 receptor expressed in SF9 cells assessed as inhibition of CP-55940-stimulated GTP binding. The essentials: (§3)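 Sf9 membranes co-expressing hCB1 or hCB2 with Gαi3 (Bmax 1.7 pmol/ml). Europium-GTP (10 nM) binding in 50 mM Hepes, 0.1% BSA, 10 mM MgCl2, 150 mM NaCl, GDP, 0.0005% saponin, 1% DMSO. Compound tested from 0.01 nM upward. Incubated 45 min at room temperature, then filtered and washed; fluorescence read at 615 nm. 3 micromolar CP55940 defines 100% efficacy.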

The target of experiment [4] is T1, Cannabinoid receptor 2. Kind of experiment: Agonist activity at human CB2 receptor expressed in CHO cells assessed as suppression of forskolin-stimulated cAMP accumulation. The format is functional, cell-based. The gist of the method: (§4)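 Forskolin-induced cAMP measured in CHO cells expressing human CB1 or CB2. EC50 from a logistic fit of the concentration–response curve. Emax taken as the maximum of the dose–response. Means of n = 2–20 independent measurements.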

The target in experiment [5] is T2, Cannabinoid receptor 1 (Homo sapiens, UniProt P21554). The experiment can be described thus: Agonist activity at human CB1 receptor expressed in SF9 cells assessed as inhibition of CP-55940-stimulated GTP binding relative to control. The gist of the method:
as §1

In experiment [6] the target is T2, Cannabinoid receptor 1. The experiment can be described thus: Agonist activity at human CB1 receptor expressed in CHO cells assessed as suppression of forskolin-stimulated cAMP accumulation. The format is functional, cell-based. The essentials:
as §4

Experiment [7] concerns the target T2, Cannabinoid receptor 1. The experiment can be described thus: Agonist activity at human CB1 receptor expressed in SF9 cells assessed as inhibition of CP-55940-stimulated GTP binding. The essentials:
as §3

In experiment [8] the target is T2, Cannabinoid receptor 1. Kind of experiment: Agonist activity at human CB1 expressed in CHO cells receptor assessed as suppression of forskolin-stimulated cAMP accumulation relative to control. The format is functional, cell-based. The essentials: as §2

SMILES strings stand for the structures.

T2 sequence (P21554 whole entry): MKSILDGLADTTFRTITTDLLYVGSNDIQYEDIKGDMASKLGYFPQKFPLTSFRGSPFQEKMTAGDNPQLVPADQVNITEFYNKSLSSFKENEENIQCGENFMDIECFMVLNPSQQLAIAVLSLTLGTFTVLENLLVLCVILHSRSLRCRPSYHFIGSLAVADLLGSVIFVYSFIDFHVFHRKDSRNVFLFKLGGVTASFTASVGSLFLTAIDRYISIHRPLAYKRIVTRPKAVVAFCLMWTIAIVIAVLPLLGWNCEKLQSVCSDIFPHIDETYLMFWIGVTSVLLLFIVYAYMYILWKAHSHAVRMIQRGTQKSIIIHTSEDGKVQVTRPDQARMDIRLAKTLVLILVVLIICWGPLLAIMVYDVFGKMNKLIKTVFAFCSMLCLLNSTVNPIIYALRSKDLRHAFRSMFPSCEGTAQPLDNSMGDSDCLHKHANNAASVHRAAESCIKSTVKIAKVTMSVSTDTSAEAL
T1 sequence (P34972 whole entry): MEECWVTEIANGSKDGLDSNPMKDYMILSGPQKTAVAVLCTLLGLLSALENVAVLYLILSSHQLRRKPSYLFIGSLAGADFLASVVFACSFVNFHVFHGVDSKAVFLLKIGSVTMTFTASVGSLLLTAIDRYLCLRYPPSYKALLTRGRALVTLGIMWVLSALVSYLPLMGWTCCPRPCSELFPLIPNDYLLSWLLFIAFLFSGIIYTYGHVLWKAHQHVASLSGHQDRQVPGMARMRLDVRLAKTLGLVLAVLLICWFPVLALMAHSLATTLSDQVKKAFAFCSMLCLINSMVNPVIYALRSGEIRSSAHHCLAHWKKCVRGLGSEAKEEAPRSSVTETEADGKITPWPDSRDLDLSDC

Usually Emax stands for the maximal effect, on the per cent scale that the assay sets. As a reminder, the EC50 is the midpoint of the concentration-response curve. As for `CC(C)(C(=O)Nc1cnc2ccccc2c1)S(=O)(=O)c1ccc(C(F)(F)F)cc1`, in the experiment filed under Homo sapiens, the Selectivity ratio is 10. The maximal effect (Emax) was 88% at Cannabinoid receptor 2 [1], 96% at Cannabinoid receptor 2 [2], 86% on Cannabinoid receptor 1 [5] and 93% at Cannabinoid receptor 1 [8]. For the same molecule, the half-maximal effective concentration (EC50) was 96 nM at Cannabinoid receptor 2 [3], 8 nM at Cannabinoid receptor 2 [4], 82 nM on Cannabinoid receptor 1 [6] and 710 nM at Cannabinoid receptor 1 [7].
